Reference: ChEMBL document CHEMBL3856239, “Synthesis and Antiobesity Properties of 6-(4-Chlorophenyl)-3-(4-((3,3-difluoro-1-hydroxycyclobutyl)methoxy)-3-methoxyphenyl)thieno[3,2-d]pyrimidin-4(3H)-one (BMS-814580): A Highly Efficacious Melanin Concentrating Hormone Receptor 1 (MCHR1) Inhibitor” (J Med Chem, 2016)
Converted amounts (≈) assume the structure as drawn.

How the values were obtained:
[1] = Tmax in rat at 10 mg/kg, po; format: ADME, organism-based; conditions: in vivo
Procedure, shortened: (§1)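 Full PK in rat, dog and cynomolgus monkey. Oral arm: phosphate prodrug at 10 mg/kg parent-equivalent in Methocel:Tween80:water (0.5:0.1:99.4). Intravenous arm: parent at 1 mg/kg in PEG400:DMAC:water (70:5:25). n = 3 per species; individual Tmax values reported for dog and monkey.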

Rattus norvegicus [2] = test: Toxicity in DIO Sprague-Dawley rat assessed as biliary lesion at 0.03 to 3 mg/kg, po administered once daily for 28 days by histophalogy analysis; format: organism-based; conditions: in vivo, 672 h
Procedure, shortened: (§2)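 Obese male DIO SD rats, 8/group, dosed orally once daily for 28 days with phosphate prodrug at 0.03–3 mg/kg. Vehicle 14% propylene glycol/1% Tween/85% water. Body weight and food intake recorded daily. Parent plasma levels at 2 and 24 h; prodrug detection limit <2 nM. Histopathology for biliary toxicity at study end.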

[3] = Oral bioavailability in rat at 10 mg/kg; format: ADME, organism-based; conditions: in vivo; procedure, shortened: as §1
Rattus norvegicus [4] = test: Antiobesity activity in DIO Sprague-Dawley rat model assessed as reduction in body weight at 1 mg/kg, po qd for 28 days relative to vehicle control; format: functional; parameters: scale not given: the % may be the effect or the level left
Procedure, shortened: (§3)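 Obese male SD rats on diet-induced obesity, 8/group, dosed orally once daily for 28 days with phosphate prodrug (0.03–3 mg/kg parent) in 14% propylene glycol/1% Tween/85% water; rimonabant 10 mg/kg control; pair-fed groups matched to 1 and 3 mg/kg intake; body weight and food measured daily, % change versus vehicle.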

[5] = Tmax in dog at 10 mg/kg, po; format: ADME, organism-based, Canis lupus familiaris; conditions: in vivo; procedure, shortened: as §1
Rattus norvegicus [6] = test: Antiobesity activity in DIO Sprague-Dawley rat model assessed as reduction in body weight at 3 mg/kg, po qd for 28 days relative to vehicle control; format: functional; parameters: scale not given: the % may be the effect or the level left; procedure, shortened: as §3
Rattus norvegicus [7] = test: Antiobesity activity in DIO Sprague-Dawley rat model assessed as reduction in caloric intake at 3 mg/kg, po qd for 28 days relative to vehicle control; format: functional; parameters: scale not given: the % may be the effect or the level left; procedure, shortened: as §3
Rattus norvegicus [8] = test: Antiobesity activity in DIO Sprague-Dawley rat model assessed as reduction in body weight at 0.03 mg/kg, po qd for 28 days relative to vehicle control; format: functional; parameters: scale not given: the % may be the effect or the level left; procedure, shortened: as §3
[9] = Cmax in cynomolgus monkey at 10 mg/kg, po; format: ADME, organism-based, Macaca fascicularis; parameters: dose 10 mg/kg, route oral; conditions: in vivo
Procedure, shortened: (§4)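 Rats, dogs and cynomolgus monkeys, n = 3: parent 1 mg/kg i.v. in PEG400:DMAC:water (70:5:25), or phosphate prodrug 10 mg/kg oral in Methocel:Tween80:water (0.5:0.1:99.4); plasma parent compound, Cmax, Tmax, AUC0-∞, half-life, clearance, Vss and bioavailability derived.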

[10] = Protein binding in dog plasma assessed as unbound fraction; format: ADME, cell-free, Canis lupus familiaris
Procedure, shortened: (§5)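 Plasma protein binding reported as % free drug in rat, DIO rat, dog, cynomolgus monkey, rabbit and human plasma.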

Rattus norvegicus [11] = test: Antiobesity activity in DIO Sprague-Dawley rat model assessed as reduction in caloric intake at 0.3 mg/kg, po qd for 28 days relative to vehicle control; format: functional; parameters: scale not given: the % may be the effect or the level left; procedure, shortened: as §3
[12] = Protein binding in cynomolgus monkey plasma assessed as unbound fraction; format: ADME, cell-free, Macaca fascicularis; procedure, shortened: as §5
[13] = Plasma concentration in DIO Sprague-Dawley rat assessed as parent compound level at 3 mg/kg, po for 28 days measured after 2 hrs; format: ADME, organism-based; procedure, shortened: as §2
Rattus norvegicus [14] = test: Antiobesity activity in once daily orally dosed DIO Sprague-Dawley rat model assessed as reduction in caloric measured after 28 days relative to vehicle control; format: functional, organism-based; procedure, shortened: as §3
[15] = AUC in dog at 10 mg/kg, po; format: ADME, organism-based, Canis lupus familiaris; conditions: in vivo; procedure, shortened: as §4
[16] = AUC in rat at 10 mg/kg, po; format: ADME, organism-based; conditions: in vivo; procedure, shortened: as §4
Rattus norvegicus [17] = test: Antiobesity activity in DIO Sprague-Dawley rat model assessed as reduction in body weight at 0.3 mg/kg, po qd for 28 days relative to vehicle control; format: functional; parameters: scale not given: the % may be the effect or the level left; procedure, shortened: as §3
[18] = Cmax in rat at 10 mg/kg, po; format: ADME, organism-based; parameters: dose 10 mg/kg, route oral; conditions: in vivo; procedure, shortened: as §4
[19] = Solubility of the compound in phosphate buffer at pH 6.4; format: physicochemical
Procedure, shortened: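 Solubility of parent compounds and prodrugs measured in 50 mM phosphate buffer, pH 6.4.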

Rattus norvegicus [20] = test: Antiobesity activity in DIO Sprague-Dawley rat model assessed as reduction in body weight at 0.1 mg/kg, po qd for 28 days relative to vehicle control; format: functional; parameters: scale not given: the % may be the effect or the level left; procedure, shortened: as §3
[21] = Plasma concentration in DIO Sprague-Dawley rat assessed as parent compound level at 3 mg/kg, po for 28 days measured after 24 hrs
[22] = Protein binding in DIO rat plasma assessed as unbound fraction; format: ADME, cell-free; procedure, shortened: as §5
[23] = Protein binding in rabbit plasma assessed as unbound fraction; format: ADME, cell-free, Oryctolagus cuniculus; procedure, shortened: as §5
[24] = AUC in cynomolgus monkey at 10 mg/kg, po; format: ADME, organism-based, Macaca fascicularis; conditions: in vivo; procedure, shortened: as §4
[25] = Plasma concentration in DIO Sprague-Dawley rat assessed as parent compound level at 0.3 mg/kg, po for 28 days measured after 2 hrs; format: ADME, organism-based; procedure, shortened: as §2
[26] = target: Melanin-concentrating hormone receptor 1 (Homo sapiens, UniProt Q99705); test: Binding affinity to MCHR1 (unknown origin)
Melanin-concentrating hormone receptor 1, sequence (Q99705 whole entry): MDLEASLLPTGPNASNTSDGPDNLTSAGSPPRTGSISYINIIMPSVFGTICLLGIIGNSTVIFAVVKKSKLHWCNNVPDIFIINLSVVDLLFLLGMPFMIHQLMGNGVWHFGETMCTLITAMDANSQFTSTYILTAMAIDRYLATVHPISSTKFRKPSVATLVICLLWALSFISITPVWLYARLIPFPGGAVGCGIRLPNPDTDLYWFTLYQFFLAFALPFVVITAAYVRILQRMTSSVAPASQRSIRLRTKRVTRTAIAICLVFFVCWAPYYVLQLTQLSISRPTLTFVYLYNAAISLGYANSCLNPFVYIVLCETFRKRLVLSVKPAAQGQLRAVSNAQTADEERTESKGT

[27] = Plasma concentration in DIO Sprague-Dawley rat assessed as parent compound level at 0.3 mg/kg, po for 28 days measured after 24 hrs; format: ADME, organism-based; procedure, shortened: as §2
[28] = Tmax in cynomolgus monkey at 10 mg/kg, po; format: ADME, organism-based, Macaca fascicularis; conditions: in vivo; procedure, shortened: as §1
[29] = Oral bioavailability in dog at 10 mg/kg; format: ADME, organism-based, Canis lupus familiaris; conditions: in vivo; procedure, shortened: as §1
Rattus norvegicus [30] = test: Antiobesity activity in DIO Sprague-Dawley rat model assessed as reduction in caloric intake at 0.1 mg/kg, po qd for 28 days relative to vehicle control; format: functional; parameters: scale not given: the % may be the effect or the level left; procedure, shortened: as §3
Rattus norvegicus [31] = test: Toxicity in rat assessed as hepatobiliary lesions up to 100 mg/kg administered for 30 days; format: organism-based; conditions: in vivo, 720 h
Procedure, shortened: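 Rats dosed daily with the phosphate prodrug for 30 days at up to 100 mg/kg; hepatobiliary lesions examined.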

Rattus norvegicus [32] = test: Antiobesity activity in DIO Sprague-Dawley rat model assessed as reduction in caloric intake at 0.03 mg/kg, po qd for 28 days relative to vehicle control; format: functional; parameters: scale not given: the % may be the effect or the level left; procedure, shortened: as §3
Rattus norvegicus [33] = test: Antiobesity activity in DIO Sprague-Dawley rat model assessed as reduction in caloric intake at 1 mg/kg, po qd for 28 days relative to vehicle control; format: functional; parameters: scale not given: the % may be the effect or the level left; procedure, shortened: as §3
[34] = Cmax in dog at 10 mg/kg, po; format: ADME, organism-based, Canis lupus familiaris; parameters: dose 10 mg/kg, route oral; conditions: in vivo; procedure, shortened: as §4
[35] = Oral bioavailability in cynomolgus monkey at 10 mg/kg; format: ADME, organism-based, Macaca fascicularis; conditions: in vivo; procedure, shortened: as §1

Compound: COc1cc(-n2cnc3cc(-c4ccc(Cl)cc4)sc3c2=O)ccc1OCC1(OP(=O)(O)O)CC(F)(F)C1
- Tmax [1]: 6.7 h
- Activity (Rattus norvegicus [2]): Non-Toxic
- bioavailability [3]: 54%
- Activity (Rattus norvegicus [4]): 6.6%
- Tmax [5]: 9.3 h
- Activity (Rattus norvegicus [6]): 7.8%
- Activity (Rattus norvegicus [7]): 14.7%
- Activity (Rattus norvegicus [8]): 1.7%
- Cmax [9]: 1200 nM
- Fu [10]: 0.3%
- Activity (Rattus norvegicus [11]): 12.8%
- Fu [12]: 0.4%
- concentration at 2 h [13]: 13500 nM
- inhibition (Rattus norvegicus [14]): Dose-dependent effect
- AUC [15]: 15.3 µM·h
- AUC [16]: 107 µM·h
- Activity (Rattus norvegicus [17]): 5%
- Cmax [18]: 4000 nM
- solubility [19]: 4 µg/mL (≈ 6.84 µM)
- Activity (Rattus norvegicus [20]): 3.2%
- concentration at 24 h [21]: 14400 nM
- Fu [22]: 0.1%
- Fu [23]: 0.2%
- AUC [24]: 87 µM·h
- concentration at 2 h [25]: 2000 nM
- Ki [26]: 2920 nM
- concentration at 24 h [27]: 1200 nM
- Tmax [28]: 10.7 h
- bioavailability [29]: 33%
- Activity (Rattus norvegicus [30]): 10.5%
- Activity (Rattus norvegicus [31]): Non-Toxic
- Activity (Rattus norvegicus [32]): 6.5%
- Activity (Rattus norvegicus [33]): 14.5%
- Cmax [34]: 1200 nM
- bioavailability [35]: 46%
